Source: ChEMBL document CHEMBL1132437, “Synthesis and antimicrobial activity of 4H-4-oxoquinolizine derivatives: consequences of structural modification at the C-8 position” (1999)
Values after ≈ are worked out from the molar mass of the structure shown.

Experiments:
Enterococcus faecium = assay: In vitro antibacterial activity against gram-positive Enterococcus faecium ATCC 8043; assay type: functional
In short: (§1)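 Agar dilution MIC determination following the National Committee for Clinical Laboratory Standards recommendations.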

Escherichia coli [1] = assay: In vitro antibacterial activity against gram negative Escherichia coli KNK 437; assay type: functional; in short: as §1
Pseudomonas aeruginosa [2] = assay: In vitro antibacterial activity against Gram-negative Pseudomonas aeruginosa 5007; assay type: functional; in short: as §1
Pseudomonas aeruginosa [3] = assay: In vitro antibacterial activity against gram negative P. aeruginosa DPHP 5263; assay type: functional; in short: as §1
Burkholderia cepacia = assay: In vitro antibacterial activity against gram negative Pseudomonas cepacia 2961; assay type: functional; in short: as §1
Staphylococcus aureus [4] = assay: In vitro antibacterial activity against gram-positive Staphylococcus aureus 1775; assay type: functional; in short: as §1
Staphylococcus aureus [5] = assay: In vitro antibacterial activity against gram-positive Staphylococcus aureus NCTC 10649M; assay type: functional; in short: as §1
Streptococcus pyogenes = assay: In vitro antibacterial activity against gram positive Streptococcus pyogenes 930; assay type: functional; in short: as §1
Pseudomonas aeruginosa [6] = assay: In vivo efficacy against Pseudomonas aeruginosa 5007 in mouse protection test after subcutaneous administration; assay type: functional; conditions: Pseudomonas aeruginosa, sc; read-out: ED50
In short: (§2)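 Mouse protection model: mice infected intravenously with 100-fold LD50 of the organism. Compound given by subcutaneous injection or oral gavage at 1 and 5 h after infection, over a dose range. Deaths tracked for 7 days post-inoculation. ED50 is the dose giving 50% survival of treated mice over the trial.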

Staphylococcus aureus [7] = assay: In vivo efficacy against Staphylococcus aureus NCTC 10649M in mouse protection test after p.o. administration.; assay type: functional; conditions: Staphylococcus aureus, po; read-out: ED50; in short: as §2
Mus musculus [8] = assay: In vivo efficacy against Streptococcus pneumoniae ATCC 6303 in mouse protection test after administration by oral gavage; assay type: functional; in short: as §2
Streptococcus pneumoniae = assay: In vivo efficacy against Streptococcus pneumoniae ATCC 6303 in mouse protection test after s.c. administration.; assay type: functional; conditions: Streptococcus pneumoniae, sc; read-out: ED50; in short: as §2
Escherichia coli [9] = assay: In vivo efficacy against Escherichia coli JUHL in mouse protection test after p.o. administration.; assay type: functional; conditions: Escherichia coli, po; read-out: ED50; in short: as §2
Escherichia coli [10] = assay: In vivo efficacy against Escherichia coli JUHL in mouse protection test after subcutaneous administration; assay type: functional; conditions: Escherichia coli, sc; read-out: ED50; in short: as §2
Pseudomonas aeruginosa [11] = assay: In vivo efficacy against Pseudomonas aeruginosa 5007 in mouse protection test after administration by oral gavage; assay type: functional; conditions: Pseudomonas aeruginosa, po; read-out: ED50; in short: as §2
Mus musculus [12] = assay: In vivo efficacy against Staphylococcus aureus NCTC 10649M in mouse protection test
Staphylococcus aureus [13] = assay: In vivo efficacy against Staphylococcus aureus NCTC 10649M in mouse; assay type: functional; conditions: Staphylococcus aureus; read-out: ED50; in short: as §2
Pseudomonas aeruginosa [14] = assay: Not Plasmodium species; assay type: functional
Mus musculus [15] = assay: In vivo efficacy against Pseudomonas aeruginosa 5007 in mouse protection test […]; assay type: functional; in short: as §2
[16] = Enterococcus faecium, ATCC 8043, read-out: MIC
[17] = Escherichia coli, read-out: MIC
[18] = Pseudomonas aeruginosa, read-out: MIC
[19] = Pseudomonas aeruginosa, DPHP 5263, read-out: MIC
[20] = Burkholderia cepacia, read-out: MIC
[21] = Staphylococcus aureus, read-out: MIC
[22] = Staphylococcus aureus, NCTC 10649, read-out: MIC
[23] = Streptococcus pyogenes, read-out: MIC

Row | Structure (SMILES) | MIC (Enterococcus faecium; [16]) | MIC (Escherichia coli [1]; [17]) | MIC (Pseudomonas aeruginosa [2]; [18]) | MIC (Pseudomonas aeruginosa [3]; [19]) | MIC (Burkholderia cepacia; [20]) | MIC (Staphylococcus aureus [4]; [21]) | MIC (Staphylococcus aureus [5]; [22]) | MIC (Streptococcus pyogenes; [23]) | ED50 (Pseudomonas aeruginosa [6]) | ED50 (Staphylococcus aureus [7]) | ED50 (Streptococcus pneumoniae) | ED50 (Escherichia coli [9]) | ED50 (Escherichia coli [10]) | ED50 (Staphylococcus aureus [13]) | also measured
1 | Cc1c(N2CCCN2C)c(F)cn2c(=O)c(C(=O)O)cc(C3CC3)c12 | 0.39 µg/mL (≈ 1.13 µM) | 3.1 µg/mL (≈ 8.98 µM) | 3.1 µg/mL (≈ 8.98 µM) | > 100 µg/mL | 1.56 µg/mL (≈ 4.52 µM) | 3.1 µg/mL (≈ 8.98 µM) | 0.02 µg/mL (≈ 0.0579 µM) | 0.39 µg/mL (≈ 1.13 µM) |  |  |  |  |  |  | 
2 | Cc1c(N2C[C@H](C)[C@@H](N)C2)c(F)cn2c(=O)c(C(=O)O)cc(C3CC3)c12 | 0.2 µg/mL (≈ 0.556 µM) | 0.1 µg/mL (≈ 0.278 µM) | 0.39 µg/mL (≈ 1.09 µM) | 3.1 µg/mL (≈ 8.63 µM) | 0.78 µg/mL (≈ 2.17 µM) | 0.78 µg/mL (≈ 2.17 µM) | 0.05 µg/mL (≈ 0.139 µM) | 0.1 µg/mL (≈ 0.278 µM) |  |  |  |  |  |  | 
3 | Cc1c(N2CC[C@H](NC3CC3)C2)c(F)cn2c(=O)c(C(=O)O)cc(C3CC3)c12 | 0.2 µg/mL (≈ 0.519 µM) | 0.2 µg/mL (≈ 0.519 µM) | 0.39 µg/mL (≈ 1.01 µM) | 12.5 µg/mL (≈ 32.4 µM) | 0.39 µg/mL (≈ 1.01 µM) | 0.39 µg/mL (≈ 1.01 µM) | 0.02 µg/mL (≈ 0.0519 µM) | 0.05 µg/mL (≈ 0.13 µM) | > 32 mg/kg | 25 mg/kg | > 8 mg/kg | 16.5 mg/kg | 5 mg/kg | 3.6 mg/kg | ED50 (Mus musculus [15]): > 50 mg/kg; ED50 (Mus musculus [8]): 23.1 mg/kg
4 | Cc1c(N2CCC2)c(F)cn2c(=O)c(C(=O)O)cc(C3CC3)c12 | 0.78 µg/mL (≈ 2.47 µM) | 3.1 µg/mL (≈ 9.8 µM) |  | > 10 µg/mL | 3.1 µg/mL (≈ 9.8 µM) | 3.1 µg/mL (≈ 9.8 µM) | 0.2 µg/mL (≈ 0.632 µM) | 0.78 µg/mL (≈ 2.47 µM) |  |  |  |  |  |  | MIC (Pseudomonas aeruginosa [14]): 3.1 µg/mL (≈ 9.8 µM)
5 | Cc1c(N2C[C@@H](N)[C@H](C3CC3)C2)c(F)cn2c(=O)c(C(=O)O)cc(C3CC3)c12 (stereo in doubt) |  |  |  |  |  |  |  |  | > 32 mg/kg | 10.9 mg/kg | 8 mg/kg | 10 mg/kg | 3.4 mg/kg |  | MIC (Enterococcus faecium): 0.1 µg/mL (≈ 0.259 µM); MIC (Escherichia coli [1]): 0.2 µg/mL (≈ 0.519 µM); ED50 (Mus musculus [8]): 25 mg/kg; ED50 (Pseudomonas aeruginosa [11]): > 50 mg/kg; MIC (Pseudomonas aeruginosa [2]): 0.39 µg/mL (≈ 1.01 µM); MIC (Pseudomonas aeruginosa [3]): 3.1 µg/mL (≈ 8.04 µM); MIC (Burkholderia cepacia): 1.56 µg/mL (≈ 4.05 µM); MIC (Staphylococcus aureus [4]): 0.78 µg/mL (≈ 2.02 µM); MIC (Staphylococcus aureus [5]): 0.05 µg/mL (≈ 0.13 µM); MIC (Streptococcus pyogenes): 0.05 µg/mL (≈ 0.13 µM); ED50 (Mus musculus [12]): 1.5 mg/kg

The remaining molecules from weak to strong by MIC (Enterococcus faecium; [16]), led by results:

Row | MIC (Enterococcus faecium; [16]) | MIC (Escherichia coli [1]; [17]) | MIC (Pseudomonas aeruginosa [2]; [18]) | MIC (Pseudomonas aeruginosa [3]; [19]) | MIC (Burkholderia cepacia; [20]) | MIC (Staphylococcus aureus [4]; [21]) | MIC (Staphylococcus aureus [5]; [22]) | MIC (Streptococcus pyogenes; [23]) | Structure (SMILES) | ED50 (Pseudomonas aeruginosa [6]) | ED50 (Staphylococcus aureus [7]) | ED50 (Streptococcus pneumoniae) | ED50 (Escherichia coli [9]) | ED50 (Escherichia coli [10]) | ED50 (Staphylococcus aureus [13]) | also measured
6 | 0.2 µg/mL (≈ 0.605 µM) | 0.39 µg/mL (≈ 1.18 µM) |  | > 100 µg/mL | 0.78 µg/mL (≈ 2.36 µM) | 0.78 µg/mL (≈ 2.36 µM) | 0.02 µg/mL (≈ 0.0605 µM) | 0.2 µg/mL (≈ 0.605 µM) | Cc1c(N2CCCC2)c(F)cn2c(=O)c(C(=O)O)cc(C3CC3)c12 |  |  |  |  | > 50 mg/kg | > 12 mg/kg | MIC (Pseudomonas aeruginosa [14]): 0.78 µg/mL (≈ 2.36 µM)
7 | 0.1 µg/mL (≈ 0.268 µM) |  | 0.2 µg/mL (≈ 0.536 µM) |  | 0.78 µg/mL (≈ 2.09 µM) |  | 0.01 µg/mL (≈ 0.0268 µM) |  | CN[C@@H]1CN(c2c(F)cn3c(=O)c(C(=O)O)cc(C4CC4)c3c2C)C[C@H]1C (stereo in doubt) |  |  |  |  |  |  | MIC (Escherichia coli [1]): 0.05 µg/mL (≈ 0.134 µM); MIC (Pseudomonas aeruginosa [3]): 3.1 µg/mL (≈ 8.3 µM); MIC (Staphylococcus aureus [4]): 0.39 µg/mL (≈ 1.04 µM); MIC (Streptococcus pyogenes): 0.02 µg/mL (≈ 0.0536 µM)
8 | 0.1 µg/mL (≈ 0.259 µM) | 0.2 µg/mL (≈ 0.519 µM) | 0.39 µg/mL (≈ 1.01 µM) | 12.5 µg/mL (≈ 32.4 µM) | 0.78 µg/mL (≈ 2.02 µM) | 0.39 µg/mL (≈ 1.01 µM) |  |  | Cc1c(N2C[C@@H](N)[C@@H](C3CC3)C2)c(F)cn2c(=O)c(C(=O)O)cc(C3CC3)c12 (stereo in doubt; 3s) |  | 3.4 mg/kg |  | 6.6 mg/kg | 3.7 mg/kg | 1.5 mg/kg | MIC (Staphylococcus aureus [5]): 0.02 µg/mL (≈ 0.0519 µM); MIC (Streptococcus pyogenes): 0.1 µg/mL (≈ 0.259 µM)
9 | 0.1 µg/mL (≈ 0.259 µM) | 0.1 µg/mL (≈ 0.259 µM) | 0.78 µg/mL (≈ 2.02 µM) | 6.2 µg/mL (≈ 16.1 µM) | 0.78 µg/mL (≈ 2.02 µM) | 0.78 µg/mL (≈ 2.02 µM) |  | 0.05 µg/mL (≈ 0.13 µM) | Cc1c(N2C[C@@H](N)[C@H](C3CC3)C2)c(F)cn2c(=O)c(C(=O)O)cc(C3CC3)c12 (stereo in doubt; 3t) |  |  |  |  |  |  | MIC (Staphylococcus aureus [5]): 0.01 µg/mL (≈ 0.0259 µM)
10 | 0.05 µg/mL (≈ 0.125 µM) | 0.2 µg/mL (≈ 0.501 µM) | 0.39 µg/mL (≈ 0.976 µM) | 25 µg/mL (≈ 62.6 µM) | 3.1 µg/mL (≈ 7.76 µM) | 1.56 µg/mL (≈ 3.91 µM) | 0.01 µg/mL (≈ 0.025 µM) | 0.05 µg/mL (≈ 0.125 µM) | Cc1c(N2CCCC(NC3CC3)C2)c(F)cn2c(=O)c(C(=O)O)cc(C3CC3)c12 (stereo not drawn) | > 32 mg/kg | 2.1 mg/kg | 1 mg/kg | 8 mg/kg | 2.8 mg/kg |  | ED50 (Mus musculus [8]): 2.5 mg/kg; ED50 (Pseudomonas aeruginosa [11]): > 50 mg/kg; ED50 (Mus musculus [12]): 0.4 mg/kg
11 | 0.05 µg/mL (≈ 0.125 µM) | 0.1 µg/mL (≈ 0.25 µM) | 0.78 µg/mL (≈ 1.95 µM) | 25 µg/mL (≈ 62.6 µM) | 6.2 µg/mL (≈ 15.5 µM) | 3.1 µg/mL (≈ 7.76 µM) | 0.01 µg/mL (≈ 0.025 µM) | 0.02 µg/mL (≈ 0.0501 µM) | Cc1c(N2CCC[C@@H](NC3CC3)C2)c(F)cn2c(=O)c(C(=O)O)cc(C3CC3)c12 | > 32 mg/kg |  | > 16 mg/kg |  |  | 1.8 mg/kg | 
12 | 0.05 µg/mL (≈ 0.135 µM) | 0.2 µg/mL (≈ 0.538 µM) | 0.39 µg/mL (≈ 1.05 µM) | 6.2 µg/mL (≈ 16.7 µM) | 3.1 µg/mL (≈ 8.35 µM) | 1.56 µg/mL (≈ 4.2 µM) | 0.02 µg/mL (≈ 0.0538 µM) | 0.05 µg/mL (≈ 0.135 µM) | Cc1c(N2CC[C@@H]3[C@H](N)[C@@H]3C2)c(F)cn2c(=O)c(C(=O)O)cc(C3CC3)c12 |  | 4.1 mg/kg |  | 5 mg/kg | 0.9 mg/kg |  | ED50 (Mus musculus [12]): 1.2 mg/kg
